Our source for the ILS, LD20 and Optimal dose values is ChEMBL document CHEMBL1124897, “(1-Pyrenylmethyl)amino alcohols, a new class of antitumor DNA intercalators. Discovery and initial amine side chain structure-activity studies” (1990).

Molecules are shown by their SMILES.

Assay type in all cases: functional, Mus musculus
Assay [1] relates to P388. Kind of assay: In vivo antitumor activity against murine lymphocytic leukemia P388 measured as percent increase in life span. Put shortly:
(§1)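 Male CD2-F1 mice (20 ± 3 g) implanted ip with 1 × 10^6 viable P388 cells on day 0. Drug given ip as aqueous suspension or solution in 0.9% NaCl or 5% dextrose on days 1, 5 and 9, dosed per body weight in mg/kg. Several dose levels bracketing the LD20 were tested, six mice per dose. Deaths before the control median day of death were counted as drug toxicity.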

The test system of assay [2] is P388. In words: In vivo antitumor activity against murine lymphocytic leukemia P388 measured as lethal dose […]. Further details: unit: mg/kg. Put shortly: as §1
Assay [3] has as its system P388. Kind of assay: In vivo antitumor activity against murine lymphocytic leukemia P388 measured as optimal dose. Put shortly: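 Male CD2-F1 mice (20 ± 3 g) implanted ip with 1 × 10^6 viable P388 cells on day 0. Compound given ip as aqueous suspension or solution in 0.9% NaCl or 5% dextrose on days 1, 5 and 9, dosed per mg/kg body weight. Several doses bracketing LD20 were tested, six mice per dose. %ILS was calculated from median day of death of treated versus control mice. Values are optimal from at least two experiments.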

As usually defined, the ILS is how much longer treated animals lived than controls. In the assay on P388 [1], `CCC(CO)(CO)NCc1ccc2ccc3cccc4ccc1c2c34.Cl` displayed an increase in lifespan (ILS) of 140%. In addition, in the assay on P388 [2], the LD20 amounted to 340. Moreover, in the assay on P388 [3], the Optimal dose stood at 303 mg/kg.
The corresponding values for `OCC1OC(O)C(NCc2ccc3ccc4cccc5ccc2c3c45)C(O)C1O` (configuration not stated) are 20%, 400 and 450 mg/kg.
For `Cl.OCC(CO)(CO)NCc1ccc2ccc3cccc4ccc1c2c34` the same measures were 90%, 215 and 198 mg/kg.
For `Cl.c1cc2ccc3ccc(CNCCCN4CCOCC4)c4ccc(c1)c2c34` the same measures were 20%, 150 and 150 mg/kg.
In turn, `Cl.OCCNCc1ccc2ccc3cccc4ccc1c2c34` showed an increase in lifespan (ILS) with P388 [1] of 31%. The same compound returned an LD20 with P388 [2] of 220. For the same compound, in the assay on P388 [3], the Optimal dose turned out to be 221 mg/kg.
The corresponding values for `CC(O)C(C)(CO)NCc1ccc2ccc3cccc4ccc1c2c34.Cl` (configuration not stated) are 77%, 125 and 125 mg/kg.
For `Cl.OCC(O)C(CO)NCc1ccc2ccc3cccc4ccc1c2c34` (configuration not stated), in the assay on P388 [1], the ILS came to 25%. Also, in the assay on P388 [2], the LD20 is recorded as 140. The compound further registered an Optimal dose in the assay with P388 [3] of 125 mg/kg.
Consider `CC(CO)(CO)NCc1ccc2ccc3cccc4ccc1c2c34.Cl`, for which, in the assay with P388 [1], the increase in life span (ILS) is reported as 125%. In the assay on P388 [2], this compound gave an LD20 of 300. Also, the Optimal dose with P388 [3] turned out to be 300 mg/kg.
The corresponding values for `COCC(C)(CO)NCc1ccc2ccc3cccc4ccc1c2c34` (configuration not stated) are 30%, 135 and 180 mg/kg.
For `CC(=O)OCC(COC(C)=O)(COC(C)=O)NCc1ccc2ccc3cccc4ccc1c2c34` the same measures were 30%, 500 and 315 mg/kg.
The corresponding values for `CN(CCCN)CCCNCc1ccc2ccc3cccc4ccc1c2c34.Cl` are 20%, 23 and 23 mg/kg.
`CCC(CO)NCc1ccc2ccc3cccc4ccc1c2c34.Cl` (configuration not stated) displayed an ILS with P388 [1] of 25%. Besides, the LD20 in the assay with P388 [2] turned out to be 450. For the same compound, the Optimal dose with P388 [3] amounted to 366 mg/kg.
For the compound `CC(C)C(CO)NCc1ccc2ccc3cccc4ccc1c2c34.Cl` (configuration not stated), the ILS in the assay with P388 [1] was 27%. Moreover, in the assay on P388 [2], the LD20 is 450. The same compound returned an Optimal dose in the assay on P388 [3] of 200 mg/kg.
The corresponding values for `CC(C)(CO)NCc1ccc2ccc3cccc4ccc1c2c34.Cl` are 45%, 450 and 250 mg/kg.
